Assay results collected from several papers.
Compare with care: the assays were run in different laboratories.
Target: Mitogen-activated protein kinase kinase kinase 12 (MAP3K12, Homo sapiens, UniProt Q12852)
Sequence (Q12852 1-859, as in one of the studies): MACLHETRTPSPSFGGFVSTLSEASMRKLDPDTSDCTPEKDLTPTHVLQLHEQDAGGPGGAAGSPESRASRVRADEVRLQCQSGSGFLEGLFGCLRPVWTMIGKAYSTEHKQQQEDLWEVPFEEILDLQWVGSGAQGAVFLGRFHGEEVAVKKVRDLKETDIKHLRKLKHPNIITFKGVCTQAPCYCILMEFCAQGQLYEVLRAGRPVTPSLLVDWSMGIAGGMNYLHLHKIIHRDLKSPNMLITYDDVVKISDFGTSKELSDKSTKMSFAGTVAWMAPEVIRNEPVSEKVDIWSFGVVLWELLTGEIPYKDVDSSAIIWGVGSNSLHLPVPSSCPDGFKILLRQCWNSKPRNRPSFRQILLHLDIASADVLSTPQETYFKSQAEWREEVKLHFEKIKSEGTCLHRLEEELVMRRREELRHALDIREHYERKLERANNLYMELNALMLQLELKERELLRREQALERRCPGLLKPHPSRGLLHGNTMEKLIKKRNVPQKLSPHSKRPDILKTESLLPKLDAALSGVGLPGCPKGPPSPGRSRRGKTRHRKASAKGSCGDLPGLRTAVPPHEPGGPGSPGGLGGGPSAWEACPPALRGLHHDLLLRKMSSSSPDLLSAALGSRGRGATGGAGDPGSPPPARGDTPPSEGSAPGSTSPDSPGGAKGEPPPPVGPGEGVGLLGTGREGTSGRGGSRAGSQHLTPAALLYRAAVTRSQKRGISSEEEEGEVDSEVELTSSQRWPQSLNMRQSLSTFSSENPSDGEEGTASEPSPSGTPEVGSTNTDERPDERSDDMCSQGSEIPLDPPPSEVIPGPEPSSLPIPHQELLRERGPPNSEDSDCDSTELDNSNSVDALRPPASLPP

| SMILES | observed | mode | technique | tested at | measurement | value |
| --- | --- | --- | --- | --- | --- | --- |
| CC(C)(O)[C@H]1CC[C@H](Nc2ccc3ncc(-c4cccc(C(F)(F)F)c4)n3n2)CC1 | enzyme activity | inhibitor |  | 1 µM | remaining activity | 73% |
| COc1ccc2cc(OCC3(C(=O)O)CN(C(=O)c4ccc(F)cc4)C3)ccc2c1 | cell-free assay |  | competition with immobilised ligand | 1 µM | remaining binding | 97% |
| O=C(Nc1cnn(-c2csc(C(=O)NC3COC3)c2)c1)Nc1ccccc1Cl | enzyme activity | inhibitor |  | 5 µM | remaining activity | 96.5% |
| COc1ccnn2ncc(-c3ccnc(N(C)C)n3)c12 | binding |  |  | 1 µM | remaining binding | 97% |
| O=C(Nc1cccnn1)N1CCC(=Cc2cccc(Oc3ccc(C(F)(F)F)cn3)c2)CC1 | cell-free assay |  | competition with immobilised ligand | 1 µM | remaining binding | 100% |
| N[C@@H]1CCN(c2nccc(-c3cnn4ncccc34)n2)C1 | binding |  |  | 1 µM | remaining binding | 100% |
| CC/C(=N\NC(=O)NCc1cccc(O)c1)c1ccc(O)c(C)c1O | enzyme activity | inhibitor |  | 0.1 µM | inhibition | 0.4% |
| O=C(Nc1cnn(-c2csc(C(=O)NC3COC3)c2)c1)Nc1c(F)cccc1Cl | enzyme activity | inhibitor |  | 5 µM | remaining activity | 82.2% |
| Cc1ccc(C(=O)Nc2ccc(CN3CCN(C)CC3)c(C(F)(F)F)c2)cc1C#Cc1cnc2cccnn12 | enzyme activity | inhibitor |  | 23.5 nM | remaining activity | 76% |
| Nc1ncnc2occ(-c3ccc(NC(=O)Nc4cc(C(F)(F)F)ccc4F)cc3)c12 | cell-free assay | inhibitor |  | 20 µM | remaining signal | 17% |
